The list is not random: actives were taken first. Their share in the collection is about 1.8%.
ARNT-TACC3 inh = disruptors of ARNT/TACC3 protein interaction, primary screen, biochemical, AlphaScreen, single concentration | Transforming acidic coiled-coil-containing protein 3 (Homo sapiens), Q9Y6A5 | AlphaScreen His-ARNT PAS-B/GST-TACC3 binding, luminescence; TACC3 fragment carries E629A point mutation | inhibition, % at 9.99 µM | hit rate 0.66% among 390,000;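 active = mean inhibition of replicates at least 50% and at least half of replicates each reaching 50%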
GRK2 aptamer HTS = compounds blocking aptamer binding on GRK2 – biochemical, human GRK2, bead flow cytometry, HTS, primary screen; FAM-aptamer displacement from GRK2; inhibition of aptamer binding, % at 10 µM; hit rate 0.59% among 330,000; AID 488847, 2010;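 active = inhibition of aptamer binding above 40%, roughly 3 SD of noise, on plates passing a quality check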;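 note: median bead fluorescence of bound FAM aptamer so fluorescent compounds give negative values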
Target sequence (P25098 whole entry, looked up): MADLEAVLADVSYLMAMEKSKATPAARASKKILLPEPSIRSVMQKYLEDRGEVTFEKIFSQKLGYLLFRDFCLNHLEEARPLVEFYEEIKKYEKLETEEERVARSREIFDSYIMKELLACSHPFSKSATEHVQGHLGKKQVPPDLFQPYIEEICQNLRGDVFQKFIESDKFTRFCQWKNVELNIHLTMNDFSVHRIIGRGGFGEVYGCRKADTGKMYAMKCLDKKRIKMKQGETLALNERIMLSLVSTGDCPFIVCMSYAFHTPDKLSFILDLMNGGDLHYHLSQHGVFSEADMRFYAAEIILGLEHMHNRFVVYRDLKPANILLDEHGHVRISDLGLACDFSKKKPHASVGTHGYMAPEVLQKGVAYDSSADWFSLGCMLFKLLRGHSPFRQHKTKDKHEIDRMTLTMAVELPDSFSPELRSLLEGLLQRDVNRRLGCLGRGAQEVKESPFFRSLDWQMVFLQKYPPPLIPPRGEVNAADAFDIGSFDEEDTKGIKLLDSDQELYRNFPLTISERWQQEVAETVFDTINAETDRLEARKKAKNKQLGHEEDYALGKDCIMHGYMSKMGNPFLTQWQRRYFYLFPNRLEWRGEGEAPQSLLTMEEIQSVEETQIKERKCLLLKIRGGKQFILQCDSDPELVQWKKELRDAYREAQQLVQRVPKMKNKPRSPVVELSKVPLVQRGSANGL
CAL PDZ FP-1 = untagged CAL PDZ binding inhibitors, primary screen, biochemical, fluorescence polarization, HTS; hit rate 0.92% among 300,000; inhibition, % at 24.9 µM; Golgi-associated PDZ and coiled-coil motif-containing protein (Homo sapiens), Q9HD26; purified CAL PDZ, TMR-peptide fluorescence polarization, 1 h;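 active = mean inhibition of at least 30% with at least half of replicates also reaching 30%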
CAL PDZ FP-2 = CAL PDZ peptide-binding inhibitors, primary screen, biochemical, fluorescence polarization, Cer-tagged CAL PDZ, HTS; purified CAL PDZ, TMR-peptide fluorescence polarization, 1 h; hit rate 0.02% among 330,000; inhibition, % at 20 µM; Golgi-associated PDZ and coiled-coil motif-containing protein (Homo sapiens), Q9HD26;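 active = highest replicate inhibition of at least 40%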
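Control set: unlabelled peptide and DMSO controls / Material: purified CerCALP PDZ construct / Timing: 1 h incubation at room temperature before polarization reading / Doses: 20 µM, one dose / Detection: fluorescence polarization (mP)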
Tn6 DDE FP = inhibitors of Tn6 peptide binding to fibrin DD(E), primary screen, biochemical, fluorescence polarization, human fibrin, Tn6 probe; Fibrinogen beta chain (Homo sapiens), P02675; Fibrin DD(E) TRITC-Tn6 fluorescence polarization displacement; inhibition, % at 8.3 µM; hit rate 0.21% among 370,000;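 active = inhibition above a per-campaign cutoff: mean of compounds within control limits plus 3 SD, cut at about 15% in these data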
Tn7 DDE FP = inhibitors of Tn7 peptide binding to fibrin DD(E), primary screen, biochemical, fluorescence polarization, human fibrin, Tn7 probe; Fibrinogen beta chain (Homo sapiens), P02675; FP displacement of FITC-Tn7 peptide from fibrin DD(E); 0% = median of compound wells per plate; inhibition, % at 8.3 µM; hit rate 0.13% among 370,000;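 active = inhibition above the mean of compounds falling within the control limits plus 3 SD of them, cut at about 14% in these data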
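Assay system: Human clot-derived fibrin DD(E) complex | Buffer or medium: Tris/NaCl/CaCl2 buffer, pH 7.8 | Repeats: One replicate per compound | Benchmarks: Aha-Tn7 high control | Measure: % inhibition scaled between sample-field median and high-control FP | Schedule: 10 min plus 3 h, room temperature | Signal: Fluorescence polarization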
GRK2 inh confirm = GRK2 aptamer-displacing inhibitors, retest, confirmation, biochemical, cherry pick 1, bead flow cytometry; shares compounds with GRK2 aptamer HTS; bead-bound GRK2, FAM-aptamer displacement; aptamer displacement, % at 10 µM; hit rate 4% among 2,000; AID 504451, 2011;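 active = aptamer displacement above 40%, near three times the noise of non-fluorescent compounds, on plates passing quality checks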;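 note: negative values mostly reflect intrinsic compound fluorescence rather than true enhancement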
FAM quench CP1 = quenches fluorescent RNA aptamer, GRK2 hit artifact; shares compounds with GRK2 aptamer HTS; Carboxyfluorescein RNA aptamer on beads, flow cytometry quenching; active compounds read low; fluorescence response (% of DMSO), % at 10 µM; 2,000 tested, under 10 active; AID 504580;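 active = compounds that quench the bead-bound fluorescent RNA probe, cutting fluorescence to under half of the solvent control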;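 note: counterscreen run without GRK2 so only probe quenching by compound is measured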
GRK2 CP2 = GRK2 aptamer-displacing inhibitors, hit retest, confirmation, biochemical, cherry pick 2, bead flow cytometry. inhibition of aptamer binding, % at 10 µM. 360 tested, under 10 active. AID 504782, 2011. bead-bound GRK2, FAM-aptamer displacement. shares compounds with GRK2 aptamer HTS;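 active = inhibition of aptamer binding above 40%, about triple the noise seen with nonglowing compounds, on plates passing quality control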;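 note: negative values mostly come from compounds that fluoresce themselves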
FAM quench SP = aptamer fluorescence quenching in GRK2 counter-screen; shares compounds with GRK2 aptamer HTS; carboxyfluorescein RNA aptamer beads, flow cytometry quenching; active compounds read low; 360 tested, under 10 active; AID 588494; fluorescence response vs DMSO, % at 10 µM;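 active = response vs DMSO under 50%, meaning signal dropped by over half, treated as fluorescence quencher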;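 note: labelled aptamer on streptavidin beads without GRK2 as a quench counter-screen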
AlphaScreen ctr = AlphaScreen signal interference compounds, dose response, artefact control for ARNT-TACC3 interaction inhibitor project, biochemical, luminescence, cherry-pick; His-ARNT PASB-GST AlphaScreen artifact counter-screen; AID 651705, 2012; AC50, µM (doses to about 68 µM); shares compounds with ARNT-TACC3 inh; hit rate 50% among 1,200;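 active = every separate test run was called active for a drop in luminescence, with AC50 within twice the top valid dose, actives reach about 71 µM in these data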
Tn7 DDE conf = inhibitors of Tn7 peptide binding to fibrin DD(E), confirmation, biochemical, fluorescence polarization, human fibrin, Tn7 probe; shares compounds with Tn7 DDE FP; FP displacement of TRITC-Tn7 peptide from DD(E); 0% set at plate's compound-well median; inhibition, % at 8.3 µM; hit rate 5% among 460; AID 720628, 2013;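 active = inhibition above the campaign cutoff, the mean of compounds within control limits plus 3 SD, cut at about 14% in these data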;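 note: displacers lower polarization since freed probe rises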
Tn7 DDE ctr = counter-screen for inhibitors of Tn7 peptide binding to fibrin DD(E). TRITC-Tn7 probe displacement, fluorescence polarization. shares compounds with Tn7 DDE FP. inhibition, % at 8.3 µM. hit rate 3% among 460. AID 720633;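 active = inhibition above the cutoff, the mean of compounds lying between the control bounds plus 3 SD of those compounds, cut at about 17% in these data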
Numbers stand for hits; . = inactive; / = no result shown.

SMILES | ARNT-TACC3 inh | GRK2 aptamer HTS | CAL PDZ FP-1 | CAL PDZ FP-2 | Tn6 DDE FP | Tn7 DDE FP | GRK2 inh confirm | FAM quench CP1 | others
COc1ccc(C(=O)C23CN4CN(CN(C4)C2)C3)cc1 | . | 43.0 | . | . | . | . | . | .
FC(F)(F)c1cccc(NC2=NCCCS2)c1 | . | . | . | . | . | 13.8 | / | / | Tn7 DDE conf=.;Tn7 DDE ctr=.
O=c1[nH]c(O)c(Cc2ccc3c(c2)OCO3)c(=O)[nH]1 | 23.2 | . | . | . | . | . | / | / | AlphaScreen ctr=.
COc1ccc(CCn2c(O)c(C=Nc3ccc(NC(C)=O)cc3)c(=O)[nH]c2=O)cc1OC | . | . | / | . | . | . | / | /
C[C@]12CCC3C(CC[C@H]4C[C@H](O)CC[C@]34C)C1CC(=O)[C@@H]2O (some centres undefined) | . | 100.0 | . | . | . | . | . | .
Cc1ccc(-c2nc3ccccc3c(=O)n2-c2ncccc2C)cc1 | . | 60.0 | . | . | . | . | . | .
CN(C)[C@@H]1C(=O)C(C(N)=O)=C(O)[C@@]2(O)C(=O)C3=C(O)c4c(O)cccc4[C@@](C)(O)C3[C@H](O)C12 (some centres undefined) | 44.6 | . | . | . | . | . | / | / | AlphaScreen ctr=.
COC(=O)[C@@H]1[C@@H](CO)[C@@H]2Cn3c(ccc(-c4cccc(F)c4)c3=O)[C@H]1N2Cc1ccccc1 | . | / | / | / | / | / | / | /
Cc1cccc(NC(=O)C(C)N2CC=C(c3ccccc3)CC2)c1 (centres undefined) | 62.2 | . | . | . | . | . | / | / | AlphaScreen ctr=.
CN(C)[C@@H]1C(=O)C(C(N)=O)=C(O)[C@@]2(O)C(=O)C3=C(O)c4c(O)ccc(Cl)c4[C@@](C)(O)C3C[C@@H]12 (some centres undefined) | . | / | . | . | . | . | / | /
CN1[C@@H]2c3cccc(=O)n3C[C@H]1[C@H](CO)[C@H]2C(=O)NCC1CC1 | . | / | / | / | / | / | / | /
COC(=O)[C@H]1[C@H](CO)[C@H]2Cn3c(ccc(-c4cccnc4)c3=O)[C@@H]1N2S(=O)(=O)c1ccccc1F | . | / | / | / | / | / | / | /
CCOC(=O)c1cc2c(cn1)[C@H](CCO)NC2 | 58.6 | / | . | . | . | . | / | / | AlphaScreen ctr=.
COC(=O)[C@H]1[C@H](CO)[C@H]2Cn3c(ccc(-c4cncnc4)c3=O)[C@@H]1N2S(=O)(=O)c1ccccc1C | . | / | / | / | / | / | / | /
CCc1nc2ccc(N3CCN(C)CC3)cc2nc1CC | . | 100.0 | 48.8 | . | . | . | . | .
Cc1nn(-c2ccccc2)c2c1C(c1ccc3c(c1)OCO3)SCC(=O)N2 (centres undefined) | . | . | . | . | . | . | . | .
Nc1ccc2ccc3cccc[n+]3c2c1 | . | 52.0 | . | . | . | 69.7 | . | 44.3 | Tn7 DDE conf=24.8;Tn7 DDE ctr=.
CC[C@]12CC[C@H](O)CC1=CCC1C2CC[C@]2(C)C(=O)CCC12 (some centres undefined) | / | 42.0 | / | / | . | . | / | / | GRK2 CP2=.;FAM quench SP=.
Cc1cc(O)c2c(c1)C(=O)[C@@]13C(=C2O)C(=O)[C@H]2C(O)[C@@H]1[C@H]1C(O)[C@@H]3C(=O)C3=C(O)c4c(O)cc(C)cc4C(=O)[C@@]312 (some centres undefined) | / | / | / | / | . | . | / | /
O=C(O)[C@@H]1[C@@H](CO)[C@@H]2Cn3c(ccc(-c4ccc(F)cc4)c3=O)[C@H]1N2CC1CCCCC1 | . | / | / | / | / | / | / | /
CCOC(=O)c1cnc(N2CC2)nc1N | . | / | . | . | . | . | / | /
CC(C)NC(=O)N1[C@@H]2Cn3c(ccc(-c4cccc(C(=O)N(C)C)c4)c3=O)[C@H]1[C@@H](C(=O)O)[C@@H]2CO | . | / | / | / | / | / | / | /
CCCN1[C@@H]2c3ccc(-c4cccc(C(=O)N(C)C)c4)c(=O)n3C[C@H]1[C@H](CO)[C@H]2C(=O)OC | . | / | / | / | / | / | / | /
CC(=O)O[C@H]1CC[C@@]2(C)C(=CC[C@@H]3[C@@H]2CC[C@]2(C)C(=O)CC[C@@H]32)C1 | . | . | . | . | / | / | / | /
CCOc1ccc(N=Cc2c(O)n(CCc3ccc(OC)c(OC)c3)c(=O)[nH]c2=O)cc1 | . | 100.0 | . | . | . | . | . | .
COc1ccc(C#Cc2ccc([C@@H]3[C@H]4CN(C(=O)Cc5ccccc5)CCCCN4[C@H]3CO)cc2)cc1 | . | / | / | / | / | / | / | /
Cc1cc(=O)oc2cc(OCC(=O)N3CCN(C(C)c4ccccc4)CC3)c(Cl)cc12 (centres undefined) | . | . | . | . | . | . | . | .
COc1cc2c(c(OC)c1OC)-c1ccc(O)c(=O)cc1[C@@H](NC(C)=O)CC2 | 68.9 | . | . | . | . | . | / | / | AlphaScreen ctr=.
Cc1cc(=O)oc2cc(OCC(=O)N3C[C@H]4C[C@@H](C3)c3cccc(=O)n3C4)c(Cl)cc12 | . | . | . | . | . | . | / | /
